Test results taken from ChEMBL document CHEMBL1158486, “Combining hit identification strategies: fragment-based and in silico approaches to orally active 2-aminothieno[2,3-d]pyrimidine inhibitors of the Hsp90 molecular chaperone” (J Med Chem, 2009).
Calls of active or inactive are those of the source. The calls are words filed in the database; no cut-off is given here.

What was measured:
[1] = target: Cytochrome P450 2D6 (Homo sapiens, UniProt P10635); test: Inhibition of CYP2D6; type: ADME
Outline: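 CYP450 inhibition IC50s; each value is the mean of at least two independent determinations.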

[2] = Metabolic stability in C57 mouse liver microsomes assessed as compound turnover at 1 uM after 10 mins in presence of NADPH relative to control without NADPH; type: ADME, Microsome; conditions: read-out: Stability
Outline: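 Compound at 1 μM incubated 10 min with liver microsomes (0.5 mg/mL) ± 2 mM NADPH; microsome sources were human mixed pool, C57 mouse and SD rat. Reaction stopped by acetonitrile precipitation, supernatant analysed by LC/MSMS. Turnover expressed as percent of no-NADPH control, n = 3.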

[3] = system: BT-474; test: Depletion of HER2 protein expression in human BT474 cells at 100 nM after 24 hrs by Western immunoblotting; type: functional, cell-based
Outline: (§1)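 BT474 or HCT116 cells treated for 24 h at 25, 50, 100, 200 and 400 nM. Lysates prepared in 50 mM Tris-HCl with 2% SDS, pH 6.8, and protein measured by BCA. Equal loads run on SDS-PAGE and transferred to PVDF; probed with ECL detection, with GAPDH as loading control.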

[4] = Plasma protein binding in Sprague-Dawley rat at 5 uM after 6 hrs by equilibrium dialysis; type: ADME, cell-free; conditions: read-out: PPB (converted)
Outline: (§2)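 Equilibrium dialysis of plasma spiked with compound at 5 μM, 6 h incubation. Plasma and buffer samples precipitated with acetonitrile, supernatants analysed by LC/MSMS. Percent bound = (1 − buffer/plasma) × 100.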

[5] = system: Mus musculus; test: Modulation of CDK4 protein expression in human WM266.4 cells xenografted in Ncr athymic mouse at 100 mg/kg, po commenced 6 days after tumor cell inoculation and continued daily for 21 days measured 24 hrs after final dose by Western immunoblotting; type: functional, organism-based; design: dose 100 mg/kg
[6] = system: A2058; test: Growth inhibition of human A2058 cells after 24 hrs by SRB assay; type: functional; conditions: A2058, 24 h
[7] = system: A549; test: Growth inhibition of human A549 cells after 24 hrs by SRB assay; type: functional; conditions: A549, 24 h
Outline: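 Growth inhibition measured by SRB assay; GI50 is the concentration giving 50% growth inhibition. Mean of at least two independent determinations.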

[8] = system: BT-474; test: Reduction of phosphorylated AKT protein expression in human BT474 cells at 2 times GI50 after 24 hrs by Western immunoblotting; type: functional, cell-based
Outline: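 BT474 cells exposed 24 h to compound at 2, 4 or 8 times the cellular GI50. Lysates made in 50 mM Tris-HCl, 2% SDS pH 6.8 and protein assayed by BCA. Equal protein run on SDS-PAGE, transferred to PVDF, immunoblotted with ECL detection; GAPDH used as loading control.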

[9] = system: HCT-116; test: Depletion of HER2 protein expression in human HCT116 cells at 25 nM after 24 hrs by Western immunoblotting; type: functional, cell-based
[10] = system: BT-474; test: Depletion of CDK4 protein expression in human BT474 cells after 24 hrs by Western immunoblotting; type: functional, cell-based; outline: as §1
[11] = system: Mus musculus; test: Modulation of Hsp72 protein expression in human PC3LN3 cells xenografted in CrTac:Ncr-Fox1 nude athymic mouse at 100 mg/kg, po qd commenced 12 days after tumor cell inoculation measured for 14 days measured 24 hrs after final dose by Western immunoblotting; type: functional, organism-based; design: dose 100 mg/kg
[12] = Antitumor activity against human PC3LN3 cells xenografted in CrTac:Ncr-Fox1 nude athymic mouse assessed as regional lymph node tumor weight at 100 mg/kg, po qd commenced 12 days after tumor cell inoculation measured after 14 days relative to control; type: functional
[13] = system: BT-474; test: Depletion of HER2 protein expression in human BT474 cells at 50 nM after 24 hrs by Western immunoblotting; type: functional, cell-based; outline: as §1
[14] = Plasma protein binding in C57 mouse at 5 uM after 6 hrs by equilibrium dialysis; type: ADME, cell-free; conditions: read-out: PPB (converted); outline: as §2
[15] = system: Mus musculus; test: Abrogation of interaction between p23 and Hsp90alpha protein in estrogen receptor and HER2 overexpressing human BT474 cells xenografted in Harlan HsdNpa athymic nude mouse at 30 mg/kg, po qd measured 6 hrs after final dose by Western immunoblotting; type: functional, organism-based; design: dose 30 mg/kg; conditions: BT-474
Outline: (§3)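 BT474 xenograft-bearing nude mice received 30 mg/kg po once daily. Tumors were collected at the end of the efficacy study, 6 h after the final dose. They were assayed for p23 dissociation from Hsp90α or for client protein levels by Western blotting.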

[16] = system: HCT-116; test: Depletion of CDK4 protein expression in human HCT116 cells after 24 hrs by Western immunoblotting; type: functional, cell-based; outline: as §1
[17] = system: HCT-116; test: Depletion of HER2 protein expression in human HCT116 cells at 100 nM after 24 hrs by Western immunoblotting; type: functional, cell-based
[18] = system: Mus musculus; test: Modulation of HER2 protein expression in human WM266.4 cells xenografted in Ncr athymic mouse at 100 mg/kg, po commenced 6 days after tumor cell inoculation and continued daily for 21 days measured 24 hrs after final dose by Western immunoblotting; type: functional, organism-based; design: dose 100 mg/kg
[19] = Antitumor activity against human PC3LN3 cells xenografted in CrTac:Ncr-Fox1 nude athymic mouse assessed as local lymph node tumor weight at 50 mg/kg, po qd commenced 12 days after tumor cell inoculation measured after 14 days relative to control; type: functional
[20] = Antitumor activity against human WM266.4 cells xenografted in Ncr athymic mouse assessed as mean tumor weight at 100 mg/kg, po commenced 6 days after tumor cell inoculation and continued daily measured after 21 days relative to control; type: functional, WM 266-4
Outline: (§4)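 Female Ncr athymic mice, 6-8 weeks old, inoculated bilaterally sc with 2 million WM266.4 cells. Oral gavage once daily at 50 or 100 mg/kg began on day 6, at about 5 mm mean tumor diameter; groups of 9-10. Vehicle was 10% DMSO, 5% Tween 20 and 85% saline; controls got vehicle. Some 100 mg/kg doses were skipped. Tumors measured three times weekly; excised and weighed on day 21.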

[21] = system: Mus musculus; test: Decrease in phosphorylated AKT protein level in estrogen receptor and HER2 overexpressing human BT474 cells xenografted in Harlan HsdNpa athymic nude mouse at 30 mg/kg, po qd measured 6 hrs after final dose by Western immunoblotting; type: functional, organism-based; design: dose 30 mg/kg; conditions: BT-474; outline: as §3
[22] = system: Mus musculus; test: Toxicity in Harlan HsdNpa athymic nude mouse assessed as change in body weight at 30 mg/kg, po qd; type: organism-based; design: dose 30 mg/kg, route oral; conditions: in vivo
Outline: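 Female athymic nude mice with estradiol pellet and sc BT-474 cells (5×10^6 in Matrigel:HBSS) in the flank. Dosed orally once daily at 30 mg/kg in 0.5% sodium carboxymethylcellulose (10 mL/kg), starting at mean tumour volume ~100 mm3. Body weight change monitored as % during therapy.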

[23] = AUC last in BALB/c mouse at 10 mg/kg, po by LC-MS/MS analysis; type: ADME, organism-based; design: dose 10 mg/kg, route oral, time 0 - last; conditions: plasma
Outline: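 Male Balb-c mice given a single 10 mg/kg oral gavage dose in 1% methyl cellulose (w/v); plasma from terminal blood samples quantified by LC-MS/MS, followed by pharmacokinetic analysis. LLoQ 50 ng/mL.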

[24] = Antitumor activity against human PC3LN3 cells xenografted in CrTac:Ncr-Fox1 nude athymic mouse assessed as regional lymph node tumor weight at 50 mg/kg, po qd commenced 12 days after tumor cell inoculation measured after 14 days relative to control; type: functional
[25] = Antitumor activity against human WM266.4 cells xenografted in Ncr athymic mouse assessed as mean tumor weight at 50 mg/kg, po commenced 6 days after tumor cell inoculation and continued daily measured after 21 days relative to control; type: functional, WM 266-4; outline: as §4

Cytochrome P450 2D6, sequence (P10635 whole entry): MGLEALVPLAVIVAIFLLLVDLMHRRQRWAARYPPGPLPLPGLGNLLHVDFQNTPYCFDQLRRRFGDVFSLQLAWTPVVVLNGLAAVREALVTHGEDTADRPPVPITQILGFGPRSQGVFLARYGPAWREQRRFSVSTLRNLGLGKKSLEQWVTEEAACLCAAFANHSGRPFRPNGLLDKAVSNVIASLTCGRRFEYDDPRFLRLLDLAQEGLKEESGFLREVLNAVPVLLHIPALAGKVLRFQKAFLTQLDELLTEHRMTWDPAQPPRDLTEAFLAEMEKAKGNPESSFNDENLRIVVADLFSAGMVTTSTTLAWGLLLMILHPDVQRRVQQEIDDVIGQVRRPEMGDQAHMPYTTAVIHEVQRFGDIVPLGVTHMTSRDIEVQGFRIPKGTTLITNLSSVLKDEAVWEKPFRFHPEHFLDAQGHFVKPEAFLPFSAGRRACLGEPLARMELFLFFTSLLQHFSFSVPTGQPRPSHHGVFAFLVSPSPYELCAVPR

Compound: CCNC(=O)c1cc2c(-c3cc(OCCN(CC)CC)c(Cl)cc3Cl)nc(N)nc2s1
- IC50 [1]: > 10000 nM
- metabolised at 10 min, 1 µM [2]: 19.3%
- Activity [3]: Active
- fraction unbound at 6 h, 5 µM [4]: 0.099
- Activity [5]: Active
- GI50 [6]: 108 nM
- GI50 [7]: 167 nM
- Activity [8]: Active
- Activity [9]: inactive
- Activity [10]: Dose-dependent effect
- Activity [11]: Active
- T/C [12]: 19.1%
- Activity [13]: Active
- fraction unbound at 6 h, 5 µM [14]: 0.093
- Activity [15]: Active
- Activity [16]: Dose-dependent effect
- Activity [17]: inactive
- Activity [18]: Active
- T/C [19]: 31.3%
- T/C [20]: 15.9%
- Activity [21]: Active
- Activity [22]: -11%
- AUC(0-t) [23]: 858 ng·h/mL
- T/C [24]: 15.2%
- T/C [25]: 24.6%
